ChEMBL document CHEMBL3585273, “Discovery of Tricyclic Clerodane Diterpenes as Sarco/Endoplasmic Reticulum Ca(2+)-ATPase Inhibitors and Structure-Activity Relationships” (J Nat Prod, 2015)

What was measured:
[1] = molecular target: T1, Sarcoplasmic/endoplasmic reticulum calcium ATPase 1 (Oryctolagus cuniculus, UniProt P04191); test: Binding affinity to rabbit skeletal muscle SERCA1a preincubated for 5 mins followed by Mg-ATP addition measured over 6 mins by spectrophotometric analysis
Method in brief: (§1)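 Rabbit skeletal muscle SR-purified SERCA1a (1 mg/mL) equilibrated in E2 state: 1 mM EGTA, 1 mM Mg2+, 10 mM Tes pH 7.5, 100 mM KCl. 10 μg protein plus compound (1.25–100 μM) preincubated 5 min at 23 °C in ATP-regenerating medium (0.1 mM Ca2+, 1 mM PEP, pyruvate kinase, lactate dehydrogenase, 0.175 mM NADH). Started with 5 mM Mg-ATP; A340 read over 6 min; three repeats.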

Sus scrofa = organism: Sus scrofa; test: Inhibition of pig kidney outer medulla Na+,K+-ATPase at 50 uM relative to control
Method in brief: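 Purified pig kidney outer medulla Na+,K+-ATPase membranes. Steady-state activity at 37 °C in 130 mM NaCl, 20 mM KCl, 4 mM MgCl2, 3 mM ATP, 20 mM histidine pH 7.4. Read-out is phosphate liberation, with 1 mM ouabain as the nonspecific ATPase blank. Compounds tested over 1–50 μM.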

CCRF-CEM = test: Cytotoxicity against human CCRF-CEM cells assessed as cell viability after 24 hrs by MTT assay; assay type: functional, cell-based
Method in brief: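 Human acute lymphoblastic leukemia CCRF-CEM cells seeded at 4 × 10^4 cells/well and exposed 24 h to a range of compound concentrations. Viability read by MTT. Doxorubicin served as positive control and 0.1% DMSO as solvent control. IC50 derived by nonlinear regression. Data are means ± SD of three independent experiments.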

[2] = Inhibition of Wistar rat stomach H+,K+-ATPase after 1 hr
[3] = molecular target: T1, Sarcoplasmic/endoplasmic reticulum calcium ATPase 1; test: Binding affinity to rabbit hind leg muscle SERCA1a by pyruvate kinase and lactate dehydrogenase coupled assay; method in brief: as §1

T1 sequence (P04191 whole entry): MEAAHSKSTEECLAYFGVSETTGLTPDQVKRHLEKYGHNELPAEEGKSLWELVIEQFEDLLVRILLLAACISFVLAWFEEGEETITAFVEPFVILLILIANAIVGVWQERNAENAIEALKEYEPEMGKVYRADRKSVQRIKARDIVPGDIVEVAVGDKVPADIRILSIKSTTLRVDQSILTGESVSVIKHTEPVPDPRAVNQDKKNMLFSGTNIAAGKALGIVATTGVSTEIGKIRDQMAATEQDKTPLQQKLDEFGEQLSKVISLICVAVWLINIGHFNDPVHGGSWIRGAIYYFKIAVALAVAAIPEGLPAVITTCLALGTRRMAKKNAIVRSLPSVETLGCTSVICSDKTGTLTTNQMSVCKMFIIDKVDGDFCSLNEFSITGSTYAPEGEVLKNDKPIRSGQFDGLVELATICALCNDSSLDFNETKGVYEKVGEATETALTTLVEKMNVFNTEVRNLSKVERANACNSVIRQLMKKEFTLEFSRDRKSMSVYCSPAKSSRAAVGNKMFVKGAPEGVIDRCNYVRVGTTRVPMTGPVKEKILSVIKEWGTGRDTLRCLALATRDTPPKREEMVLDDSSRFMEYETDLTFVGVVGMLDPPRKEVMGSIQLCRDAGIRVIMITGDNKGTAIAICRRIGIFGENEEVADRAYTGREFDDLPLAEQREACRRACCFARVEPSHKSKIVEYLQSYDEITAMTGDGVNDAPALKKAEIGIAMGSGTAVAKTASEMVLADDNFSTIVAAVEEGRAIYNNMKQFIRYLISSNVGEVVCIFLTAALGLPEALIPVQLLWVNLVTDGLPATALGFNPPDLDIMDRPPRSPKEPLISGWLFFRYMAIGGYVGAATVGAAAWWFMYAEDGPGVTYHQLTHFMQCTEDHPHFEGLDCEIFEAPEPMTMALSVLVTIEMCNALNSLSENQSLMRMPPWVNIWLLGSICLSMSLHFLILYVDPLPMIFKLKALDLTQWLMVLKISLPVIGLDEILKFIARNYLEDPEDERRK

For C=C/C(C)=C/C[C@]1(C)[C@H](C)[C@@H](O)[C@H](O)[C@@]23C(=C[C@H](OC)C[C@@H]12)[C@@H](O)O[C@H]3O, the Kd [1] was > 100 µM, the inhibition (Sus scrofa) was 6.55% and the IC50 (CCRF-CEM) was 4.3 µM.

C=CC(=C)CC[C@]1(C)[C@H](C)C[C@H](O)[C@@]23C(=C[C@@H](OC(=O)/C=C/c4ccccc4)C[C@@H]12)[C@@H](OC(C)=O)O[C@H]3OC(C)=O gave a Kd [1] of 32.1 µM.

C=CC(=C)CC[C@]1(C)[C@H](C)CC[C@@]23C(C[C@H](OC(C)=O)C[C@@H]12)[C@@H](OC(C)=O)O[C@H]3OC(C)=O (stereo partly drawn) gave a Kd [1] of 103 µM and an IC50 (CCRF-CEM) of 12 µM.

In the case of C=CC(=C)[C@H](O)C[C@]1(C)[C@H](C)C[C@H](OC(=O)CC(O)CCCCCCCCC)[C@@]23C(=C[C@H](O)C[C@@H]12)[C@@H](OC(C)=O)O[C@H]3OC(C)=O (stereo partly drawn), the Kd [1] is reported as 31.5 µM.

Compound C=C/C(C)=C/C[C@]1(C)[C@H](C)CC[C@@]23C(=CC(=O)C[C@@H]12)[C@@H](OC(C)=O)O[C@H]3OC(C)=O has a Kd [1] of 96.5 µM.

In the case of IVERMECTIN, the IC50 [2] is reported as 7.59 µM.

With C=CC(=C)CC[C@]1(C)[C@H](C)C[C@H](OC(=O)CC(O)CCCCCCCCC)[C@@]23C(=C[C@H](O)C[C@@H]12)[C@@H](OC(C)=O)O[C@H]3OC(C)=O (stereo partly drawn) the Kd [1] was 7.5 µM and the inhibition (Sus scrofa) was 26.3%.

Compound C=C/C(C)=C/C[C@]1(C)[C@H](C)[C@@H](OC(=O)CCC)[C@H](O)[C@@]23C(=C[C@H](OC)C[C@@H]12)[C@@H](OC(=O)CCC)O[C@H]3OC(C)=O has a Kd [1] of 10.1 µM, an inhibition (Sus scrofa) of 4.41% and an IC50 (CCRF-CEM) of 0.7 µM.

For C[C@H]1O[C@@H](O[C@H]2CC[C@@]3(C)[C@@H](CC[C@]4(C)[C@@H]3C=C[C@]35OC[C@@]6(CCC(C)(C)C[C@H]63)[C@H](O)C[C@]54C)[C@]2(C)CO)[C@H](O)[C@@H](O[C@@H]2O[C@H](CO)[C@@H](O)[C@H](O)[C@H]2O)[C@@H]1O, the Kd [3] was 50 µM.

With CC(=O)O[C@H]1O[C@@H](OC(C)=O)[C@]23C1=C[C@H](O)C[C@H]2[C@](C)(CCC1=CCOOC1)[C@H](C)C[C@@H]3OC(=O)/C=C/c1ccccc1 the Kd [1] was 22.3 µM.

Compound C=C/C(C)=C/C[C@]1(C)[C@H](C)C[C@H](O)[C@@]23C(=C[C@H](OC(=O)c4ccc(O)cc4)C[C@@H]12)[C@@H](OC(C)=O)O[C@H]3OC(C)=O [CASEARBORIN D] has a Kd [1] of 2 µM, an inhibition (Sus scrofa) of 23.8% and an IC50 (CCRF-CEM) of 1.1 µM.

C=CC(=C)CC[C@]1(C)[C@H](C)C[C@H](OC(=O)/C=C/c2ccccc2)[C@@]23C(=C[C@H](O)C[C@@H]12)[C@@H](OC(C)=O)O[C@H]3OC(C)=O showed a Kd [1] of 48.1 µM.

Work on C[C@H](C[C@H](O)[C@H]1OC1(C)C)C1=C2C[C@H](O)[C@H]3[C@@]4(C)CCC(=O)C(C)(C)[C@@H]4CC[C@]3(C)[C@@]2(C)CC1 [ALISOL B] yielded a Kd [3] of 27 µM.

In the case of C=C/C(C)=C/C[C@]1(C)[C@H](C)C[C@H](OC(C)=O)[C@@]23C(=C[C@H](OC(=O)c4ccc(O)cc4)C[C@@H]12)[C@@H](OC(C)=O)O[C@H]3OC(C)=O, the Kd [1] is reported as 20.1 µM and the IC50 (CCRF-CEM) is reported as 1.2 µM.
